Columns and labels:
Assay type in all cases: functional
SN12C = experiment: Growth inhibition of human SN12C cells at 10 uM after 48 hrs by SRB assay; details: read-out: GI
Outline: (§1)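 NCI-60 primary one-dose screen run at the US NCI, with human tumour lines from nine cancer types. Compound added once at 10^-5 M, followed by 48 h incubation. End point was sulforhodamine B protein staining read spectrophotometrically. Result given as percent growth of treated cells against untreated controls, reported as % growth inhibition.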

[1] = Growth inhibition of human RXF393 cells at 10 uM after 48 hrs by SRB assay; details: RXF 393, 48 h, read-out: GI; outline: as §1
HT-29 = experiment: Growth inhibition of human HT-29 cells at 10 uM after 48 hrs by SRB assay; details: HT-29, 48 h, read-out: GI; outline: as §1
SR = experiment: Growth inhibition of human SR cells at 10 uM after 48 hrs by SRB assay; details: read-out: GI; outline: as §1
MDA-MB-435 = experiment: Growth inhibition of human MDA-MB-435 cells at 10 uM after 48 hrs by SRB assay; details: MDA-MB-435, 48 h, read-out: GI; outline: as §1
[2] = Growth inhibition of human HOP92 cells at 10 uM after 48 hrs by SRB assay; details: HOP-92, 48 h, read-out: GI; outline: as §1
SW-620 = experiment: Growth inhibition of human SW620 cells at 10 uM after 48 hrs by SRB assay; details: SW-620, 48 h, read-out: GI; outline: as §1
MDA-MB-231 = experiment: Growth inhibition of human MDA-MB-231 cells at 10 uM after 48 hrs by SRB assay; details: MDA-MB-231, 48 h, read-out: GI; outline: as §1
T47D = experiment: Growth inhibition of human T47D cells at 10 uM after 48 hrs by SRB assay; details: read-out: GI; outline: as §1
SNB-75 = experiment: Growth inhibition of human SNB75 cells at 10 uM after 48 hrs by SRB assay; details: SNB-75, 48 h, read-out: GI; outline: as §1
[3] = Growth inhibition of human NCI-ADR-RES cells at 10 uM after 48 hrs by SRB assay; details: read-out: GI; outline: as §1
MCF7 = experiment: Growth inhibition of human MCF7 cells at 10 uM after 48 hrs by SRB assay; details: MCF7, 48 h, read-out: GI; outline: as §1
786-0 = experiment: Growth inhibition of human 786-0 cells at 10 uM after 48 hrs by SRB assay; details: 786-0, 48 h, read-out: GI
Outline: (§2)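 NCI primary one-dose screen. A single concentration of 10^-5 M was added to the cell culture, followed by 48 h incubation and an SRB protein-dye endpoint read spectrophotometrically. Results are growth percentage relative to untreated control cells, reported as % growth inhibition.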

U-251 = experiment: Growth inhibition of human U251 cells at 10 uM after 48 hrs by SRB assay; details: U-251, 48 h, read-out: GI; outline: as §1
[4] = Growth inhibition of human OVCAR8 cells at 10 uM after 48 hrs by SRB assay; details: OVCAR-8, 48 h, read-out: GI; outline: as §1
[5] = Growth inhibition of human EKVX cells at 10 uM after 48 hrs by SRB assay; details: read-out: GI; outline: as §1
[6] = Growth inhibition of human UO31 cells at 10 uM after 48 hrs by SRB assay; details: UO-31, 48 h, read-out: GI; outline: as §1
[7] = Growth inhibition of human OVCAR3 cells at 10 uM after 48 hrs by SRB assay; details: OVCAR-3, 48 h, read-out: GI; outline: as §1
PC-3 = experiment: Growth inhibition of human PC3 cells at 10 uM after 48 hrs by SRB assay; details: PC-3, 48 h, read-out: GI; outline: as §1
NCI-H226 = experiment: Growth inhibition of human NCI-H226 cells at 10 uM after 48 hrs by SRB assay; details: NCI-H226, 48 h, read-out: GI; outline: as §1
CCRF-CEM = experiment: Growth inhibition of human CCRF-CEM cells at 10 uM after 48 hrs by SRB assay; details: read-out: GI; outline: as §2
NCI-H522 = experiment: Growth inhibition of human NCI-H522 cells at 10 uM after 48 hrs by SRB assay; details: NCI-H522, 48 h, read-out: GI; outline: as §1
SK-MEL-28 = experiment: Growth inhibition of human SK-MEL-28 cells at 10 uM after 48 hrs by SRB assay; details: SK-MEL-28, 48 h, read-out: GI; outline: as §1
NCI-H322M = experiment: Growth inhibition of human NCI-H322M cells at 10 uM after 48 hrs by SRB assay; details: read-out: GI; outline: as §1
[8] = Growth inhibition of human Hs578T cells at 10 uM after 48 hrs by SRB assay; details: Hs-578T, read-out: GI; outline: as §1
Malme-3M = experiment: Growth inhibition of human MALME-3M cells at 10 uM after 48 hrs by SRB assay; details: read-out: GI; outline: as §1
COLO 205 = experiment: Growth inhibition of human COLO205 cells at 10 uM after 48 hrs by SRB assay; details: COLO 205, 48 h, read-out: GI; outline: as §2
[9] = Growth inhibition of human OVCAR5 cells at 10 uM after 48 hrs by SRB assay; details: OVCAR-5, 48 h, read-out: GI; outline: as §1
M14 = experiment: Growth inhibition of human M14 cells at 10 uM after 48 hrs by SRB assay; details: M14, 48 h, read-out: GI; outline: as §1
IGROV-1 = experiment: Growth inhibition of human IGROV1 cells at 10 uM after 48 hrs by SRB assay; details: IGROV-1, 48 h, read-out: GI; outline: as §1
NCI-H23 = experiment: Growth inhibition of human NCI-H23 cells at 10 uM after 48 hrs by SRB assay; details: NCI-H23, 48 h, read-out: GI; outline: as §1
[10] = Growth inhibition of human HCT15 cells at 10 uM after 48 hrs by SRB assay; details: HCT-15, 48 h, read-out: GI; outline: as §1
[11] = Growth inhibition of human SF539 cells at 10 uM after 48 hrs by SRB assay; details: SF-539, 48 h, read-out: GI; outline: as §1
HOP-62 = experiment: Growth inhibition of human HOP62 cells at 10 uM after 48 hrs by SRB assay; details: HOP-62, 48 h, read-out: GI; outline: as §1
SK-MEL-5 = experiment: Growth inhibition of human SK-MEL-5 cells at 10 uM after 48 hrs by SRB assay; details: SK-MEL-5, 48 h, read-out: GI; outline: as §1
[12] = Growth inhibition of human BT549 cells at 10 uM after 48 hrs by SRB assay; details: BT-549, 48 h, read-out: GI; outline: as §2
KM12 = experiment: Growth inhibition of human KM12 cells at 10 uM after 48 hrs by SRB assay; details: KM12, 48 h, read-out: GI; outline: as §1
DU-145 = experiment: Growth inhibition of human DU145 cells at 10 uM after 48 hrs by SRB assay; details: DU-145, 48 h, read-out: GI; outline: as §1
SNB-19 = experiment: Growth inhibition of human SNB19 cells at 10 uM after 48 hrs by SRB assay; details: SNB-19, 48 h, read-out: GI; outline: as §1

For Cc1ccc(-c2nc3ccc(Cl)cc3c3nnc(S)n23)cc1, the inhibition of growth at 10 µM (SN12C) was less than 10%, the inhibition of growth at 10 µM [1] was less than 10% and the inhibition of growth at 10 µM (HT-29) was less than 10%. The inhibition of growth at 10 µM (SR) was less than 10%, the inhibition of growth at 10 µM (MDA-MB-435) was less than 10% and the inhibition of growth at 10 µM [2] was less than 10%. For the same compound, the inhibition of growth at 10 µM (SW-620) was less than 10%, the inhibition of growth at 10 µM (MDA-MB-231) was 16% and the inhibition of growth at 10 µM (T47D) was less than 10%. It also gave an inhibition of growth at 10 µM (SNB-75) of less than 10%, an inhibition of growth at 10 µM [3] of less than 10% and an inhibition of growth at 10 µM (MCF7) of less than 10%. The inhibition of growth at 10 µM (786-0) was less than 10%, the inhibition of growth at 10 µM (U-251) was less than 10% and the inhibition of growth at 10 µM [4] was less than 10%. The inhibition of growth at 10 µM [5] was 11%, the inhibition of growth at 10 µM [6] was less than 10% and the inhibition of growth at 10 µM [7] was less than 10%. For the same compound, the inhibition of growth at 10 µM (PC-3) was less than 10%, the inhibition of growth at 10 µM (NCI-H226) was 27% and the inhibition of growth at 10 µM (CCRF-CEM) was 12%. The inhibition of growth at 10 µM (NCI-H522) was less than 10%, the inhibition of growth at 10 µM (SK-MEL-28) was less than 10% and the inhibition of growth at 10 µM (NCI-H322M) was less than 10%. The inhibition of growth at 10 µM [8] was less than 10%, the inhibition of growth at 10 µM (Malme-3M) was less than 10% and the inhibition of growth at 10 µM (COLO 205) was less than 10%. For the same compound, the inhibition of growth at 10 µM [9] was less than 10%, the inhibition of growth at 10 µM (M14) was less than 10% and the inhibition of growth at 10 µM (IGROV-1) was less than 10%. The inhibition of growth at 10 µM (NCI-H23) was less than 10%, the inhibition of growth at 10 µM [10] was less than 10% and the inhibition of growth at 10 µM [11] was less than 10%. It also gave an inhibition of growth at 10 µM (HOP-62) of less than 10%, an inhibition of growth at 10 µM (SK-MEL-5) of 12% and an inhibition of growth at 10 µM [12] of less than 10%. It also gave an inhibition of growth at 10 µM (KM12) of 11%, an inhibition of growth at 10 µM (DU-145) of less than 10% and an inhibition of growth at 10 µM (SNB-19) of less than 10%.

Reference: ChEMBL document CHEMBL3259728, “Design, synthesis and biological evaluation of some novel substituted quinazolines as antitumor agents” (2014)
